Inhibition in vivo and IC50 data for 10 compounds are collected here from ChEMBL document CHEMBL1667759, “Molecular modeling study and synthesis of quinazolinone-arylpiperazine derivatives as α1-adrenoreceptor antagonists” (Eur J Med Chem, 2011).

The structures appear in SMILES notation. Where a name gives a salt, the structure may show the parent alone.

Common to all, as to format: functional
Test [1] concerns Felis catus. The experiment in a line: Hypotensive activity in normotensive cat assessed as reduction in diastolic blood pressure at 500 mg/kg, iv. To be noted: Artery. Put shortly: (§1)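 Male cats (2e3 kg), acclimatized 7 days at 22 °C with 12 h light/dark cycle; groups of six. Single 500 mg/kg dose injected via femoral vein, flushed with 1 mL saline. Systolic and diastolic pressure recorded with mercury manometer on smoked kymograph; mean ± SD and % change versus control, significance by one-way ANOVA at P < 0.05. Experiments run 8–10 a.m.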

In test [2] the test system is Felis catus. The experiment in a line: Hypotensive activity in normotensive cat assessed as reduction in systolic blood pressure at 500 mg/kg, iv. The following applies: Artery. The essentials:
as §1

For test [3], the species on record is Rattus norvegicus. As to the kind of experiment: Vasodilatory activity in Wistar rat aortic rings without endothelium assessed as reduction in norepinephrine hydrochloride-induced vasoconstriction. To be noted: Wister, Aorta. Put shortly: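 Thoracic aortic rings from male Wister rats (250e350 g), killed by cervical dislocation and bleeding after light ether anaesthesia. Contraction to norepinephrine hydrochloride (10^-6 M) measured before and after increasing compound concentrations; compounds dissolved in DMSO (0.01 M stock), with DMSO-alone controls. IC50 = concentration giving 50% reduction of maximal NE contracture, derived by best-fit line.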

As usually defined, the inhibition in vivo is the relative decrease from the control value, in per cent. The IC50 is the point on the concentration scale where inhibition reaches its midpoint. For the compound `COc1ccccc1N1CCN(Cc2nc3ccccc3c(=O)[nH]2)CC1`, the inhibition in vivo at 500 mg/kg is 21.7% in test [1] and 23.7% in test [2]. Further, the IC50 in test [3] was found to be 303 µM.

For `CCOC(=O)c1nc2cc(OC)c(OC)cc2c(=O)n1NC(=O)CN1CCN(c2ccccc2OC)CC1`, the inhibition in vivo at 500 mg/kg in test [1] amounted to 4.02%; in test [2] it was 2.22%.

Turning to `CCOC(=O)c1nc2cc(OC)c(OC)cc2c(=O)n1NC(=O)CCN1CCN(c2ccccc2OC)CC1`, the inhibition in vivo at 500 mg/kg was 13.9% in test [1] and 12.4% in test [2]. The IC50 in test [3] stood at 400 µM.

For `COc1ccccc1N1CCN(CC(=O)Nn2c(C)nc3ccccc3c2=O)CC1`, the inhibition in vivo at 500 mg/kg in test [1] and in test [2] was 0% each time.

As to `COc1cc2nc(C)n(NC(=O)CN3CCN(c4ccccc4OC)CC3)c(=O)c2cc1OC`, the inhibition in vivo at 500 mg/kg in test [1] came to 2.78%; in test [2], 3.13%.

Turning to `COc1cc2nc(C)n(NC(=O)CCN3CCN(c4ccccc4)CC3)c(=O)c2cc1OC`, the inhibition in vivo at 500 mg/kg came out at 13.9% in test [1] and 15.6% in test [2].

As for `COc1cc2nc(C)n(NC(=O)CCN3CCN(c4ccccc4OC)CC3)c(=O)c2cc1OC`, the inhibition in vivo at 500 mg/kg is 40% in test [1] and 42.2% in test [2]. Also, the IC50 in test [3] worked out at 201 µM.

`COc1cc2nc(C)n(NC(=O)CCN3CCN(c4ccc([N+](=O)[O-])cc4)CC3)c(=O)c2cc1OC`: the inhibition in vivo at 500 mg/kg came to 6.82% in test [1] and 5% in test [2].

With `COc1cc2nc(C)n(NC(=O)CCN3CCN(C(=O)c4ccco4)CC3)c(=O)c2cc1OC`, the values for the inhibition in vivo at 500 mg/kg in test [1] and in test [2] were 11.1% and 9.38%, respectively.

As for `COc1cc2nc(N3CCN(C(=O)c4ccco4)CC3)nc(N)c2cc1OC` [PRAZOSIN HYDROCHLORIDE], the inhibition in vivo at 500 mg/kg in test [1] and in test [2] was 29% throughout. In addition, the IC50 in test [3] turned out to be 487 µM.
